Data taken from ChEMBL document CHEMBL1139506, “Effect on K(ATP) channel activation properties and tissue selectivity of the nature of the substituent in the 7- and the 3-position of 4H-1,2,4-benzothiadiazine 1,1-dioxides” (J Med Chem, 2005).
Blank lines part the entries; values can stand above or below the molecule they belong to.

How the values were obtained:
Rattus norvegicus [1] = organism: Rattus norvegicus; test: Concentration required for relaxation of the 30 mM KCl-induced contraction of rat aortic rings (n=4); format: functional; settings: Aorta, read-out: ED50 (the source's name)
Method in brief: (§1)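 Endothelium-denuded transverse aortic rings (3-4 mm) from fed Wistar rats (180-200 g); isometric tension by force transducer. After 60 min equilibration, contracted with 30 mM KCl; at stable tension, drug added cumulatively until maximal relaxation or up to 0.3 mM. Relaxation expressed as % of KCl contraction; ED50 (50% inhibition of KCl plateau) from dose curves; mean ± SEM (n).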

Rattus norvegicus [2] = organism: Rattus norvegicus; test: Effect on insulin secretion from rat pancreatic islets at 10 uM concentration (n=15); format: functional
Method in brief: (§2)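 Islets isolated by collagenase from fed Wistar rats (180-220 g); groups of 10 preincubated 30 min, 37 °C, in bicarbonate salt medium with 2.8 mM glucose, 0.5% dialyzed albumin, O2/CO2 95:5. Then incubated 90 min, 37 °C, with 16.7 mM glucose plus drug. Insulin measured by radioimmunoassay against rat insulin standard; expressed as % of drug-free 16.7 mM glucose control; mean ± SEM (n).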

Rattus norvegicus [3] = organism: Rattus norvegicus; test: Effect on insulin secretion from rat pancreatic islets at 50 uM concentration (n=21); format: functional; method in brief: as §2
[4] = Ionization constant was determined; format: physicochemical
Method in brief: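 Ionization constant found by UV spectroscopy in aqueous buffers spanning pH 5 to 12; pKa calculated with the Debye-Hückel equation at the absorbance maximum of the basic form.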

Rattus norvegicus [5] = organism: Rattus norvegicus; test: ED50/IC50 ratio was determined; format: functional
Rattus norvegicus [6] = organism: Rattus norvegicus; test: Concentration giving 50% relaxation of the 30 mM KCl-induced contraction of rat aortic rings (n=5); format: functional; settings: Aorta, read-out: ED50 (the source's name); method in brief: as §1
Rattus norvegicus [7] = organism: Rattus norvegicus; test: Concentration required for 50% inhibition of insulin release in rat pancreatic B-cells; format: functional, cell-based
Rattus norvegicus [8] = organism: Rattus norvegicus; test: Effect on insulin secretion from rat pancreatic islets at 10 uM concentration (n=24); format: functional; method in brief: as §2
Rattus norvegicus [9] = organism: Rattus norvegicus; test: Effect on insulin secretion from rat pancreatic islets at 50 uM concentration (n=12); format: functional; method in brief: as §2
Rattus norvegicus [10] = organism: Rattus norvegicus; test: Effect on insulin secretion from rat pancreatic islets at 1 uM concentration (n=20); format: functional; method in brief: as §2
Rattus norvegicus [11] = organism: Rattus norvegicus; test: Concentration giving 50% relaxation of the 30 mM KCl-induced contraction of rat aortic rings (n=3); format: functional; settings: Aorta, read-out: ED50 (the source's name); method in brief: as §1
Rattus norvegicus [12] = organism: Rattus norvegicus; test: Effect on insulin secretion from rat pancreatic islets at 10 uM concentration (n=14); format: functional; method in brief: as §2
Rattus norvegicus [13] = organism: Rattus norvegicus; test: Effect on insulin secretion from rat pancreatic islets at 50 uM concentration (n=13); format: functional; method in brief: as §2
Rattus norvegicus [14] = organism: Rattus norvegicus; test: Effect on insulin secretion from rat pancreatic islets at 1 uM concentration (n=15); format: functional; method in brief: as §2
Rattus norvegicus [15] = organism: Rattus norvegicus; test: Effect on insulin secretion from rat pancreatic islets at 10 uM concentration (n=21); format: functional; method in brief: as §2
Rattus norvegicus [16] = organism: Rattus norvegicus; test: Effect on insulin secretion from rat pancreatic islets at 1 uM concentration (n=16); format: functional; method in brief: as §2
Rattus norvegicus [17] = organism: Rattus norvegicus; test: Effect on insulin secretion from rat pancreatic islets at 10 uM concentration (n=12); format: functional; method in brief: as §2
Rattus norvegicus [18] = organism: Rattus norvegicus; test: Effect on insulin secretion from rat pancreatic islets at 1 uM concentration (n=23); format: functional; method in brief: as §2
Rattus norvegicus [19] = organism: Rattus norvegicus; test: Concentration giving 50% relaxation of the 30 mM KCl-induced contraction of rat aortic rings (n=8); format: functional, Aorta; settings: read-out: ED50 (the source's name); method in brief: as §1
Rattus norvegicus [20] = organism: Rattus norvegicus; test: Effect on insulin secretion from rat pancreatic islets at 10 uM concentration (n=22); format: functional; method in brief: as §2
Rattus norvegicus [21] = organism: Rattus norvegicus; test: Effect on insulin secretion from rat pancreatic islets at 50 uM concentration (n=20); format: functional; method in brief: as §2
Rattus norvegicus [22] = organism: Rattus norvegicus; test: Concentration required for relaxation of the 30 mM KCl-induced contraction of rat aortic rings; format: functional; settings: Aorta; method in brief: as §1
Rattus norvegicus [23] = organism: Rattus norvegicus; test: Effect on insulin secretion from rat pancreatic islets at 10 uM concentration (n=23); format: functional; method in brief: as §2
Rattus norvegicus [24] = organism: Rattus norvegicus; test: Effect on insulin secretion from rat pancreatic islets at 50 uM concentration (n=23); format: functional; method in brief: as §2
Rattus norvegicus [25] = organism: Rattus norvegicus; test: Effect on insulin secretion from rat pancreatic islets at 1 uM concentration (n=19); format: functional; method in brief: as §2
Rattus norvegicus [26] = organism: Rattus norvegicus; test: Concentration giving 50% relaxation of the 30 mM KCl-induced contraction of rat aortic rings (n=6); format: functional; settings: Aorta, read-out: ED50 (the source's name); method in brief: as §1
Rattus norvegicus [27] = organism: Rattus norvegicus; test: Effect on insulin secretion from rat pancreatic islets at 10 uM concentration (n=13); format: functional; method in brief: as §2
Rattus norvegicus [28] = organism: Rattus norvegicus; test: Effect on insulin secretion from rat pancreatic islets at 1 uM concentration (n=14); format: functional; method in brief: as §2
Rattus norvegicus [29] = organism: Rattus norvegicus; test: Effect on insulin secretion from rat pancreatic islets at 50 uM concentration (n=15); format: functional; method in brief: as §2
Rattus norvegicus [30] = organism: Rattus norvegicus; test: Concentration giving 50% relaxation of the 30 mM KCl-induced contraction of rat aortic rings (n=7); format: functional; settings: Aorta, read-out: ED50 (the source's name); method in brief: as §1
Rattus norvegicus [31] = organism: Rattus norvegicus; test: Effect on insulin secretion from rat pancreatic islets at 50 uM concentration (n=16); format: functional; method in brief: as §2
Rattus norvegicus [32] = organism: Rattus norvegicus; test: Effect on insulin secretion from rat pancreatic islets at 50 uM concentration (n=14); format: functional; method in brief: as §2
Rattus norvegicus [33] = organism: Rattus norvegicus; test: Effect on insulin secretion from rat pancreatic islets at 50 uM concentration (n=9); format: functional; method in brief: as §2
Rattus norvegicus [34] = organism: Rattus norvegicus; test: Concentration required for relaxation of the 30 mM KCl-induced contraction of rat aortic rings; Precipitate; format: functional; settings: Aorta; method in brief: as §1
Rattus norvegicus [35] = organism: Rattus norvegicus; test: Effect on insulin secretion from rat pancreatic islets at 50 uM concentration (n=11); format: functional; method in brief: as §2
Rattus norvegicus [36] = organism: Rattus norvegicus; test: Effect on insulin secretion from rat pancreatic islets at 10 uM concentration (n=32); format: functional
Rattus norvegicus [37] = organism: Rattus norvegicus; test: Effect on insulin secretion from rat pancreatic islets at 50 uM concentration (n=35); format: functional
Rattus norvegicus [38] = organism: Rattus norvegicus; test: Effect on insulin secretion from rat pancreatic islets at 1 uM concentration (n=31); format: functional
Rattus norvegicus [39] = organism: Rattus norvegicus; test: Effect on insulin secretion from rat pancreatic islets at 10 uM concentration (n=16); format: functional; method in brief: as §2

- EC50 (Rattus norvegicus [1]): 57.9 µM
Compound: N#Cc1ccc2c(c1)S(=O)(=O)N=C(NC1CCC1)N2
- Residual insulin release (Rattus norvegicus [2]): 102.6%
- Residual insulin release (Rattus norvegicus [3]): 54.3%

- pKa [4]: 10.1
- EC50 (Rattus norvegicus [6]): 274 µM
- IC50 (Rattus norvegicus [7]): 3.7 µM
Compound: COc1ccc2c(c1)S(=O)(=O)NC(NC(C)C)=N2
- Ratio (Rattus norvegicus [5]): 74
- Residual insulin release (Rattus norvegicus [8]): 8.5%
- Residual insulin release (Rattus norvegicus [9]): 4.4%
- Residual insulin release (Rattus norvegicus [10]): 67.6%

- EC50 (Rattus norvegicus [1]): > 30 µM
Compound: CCCCCc1ccc2c(c1)S(=O)(=O)NC(NC1CCC1)=N2
- Residual insulin release (Rattus norvegicus [2]): 95.3%

- pKa [4]: 10.2
- EC50 (Rattus norvegicus [11]): 200 µM
- IC50 (Rattus norvegicus [7]): 2 µM
Compound: Cc1ccc2c(c1)S(=O)(=O)N=C(NC(C)C)N2
- Ratio (Rattus norvegicus [5]): 100
- Residual insulin release (Rattus norvegicus [12]): 8.5%
- Residual insulin release (Rattus norvegicus [13]): 3.5%
- Residual insulin release (Rattus norvegicus [14]): 71.3%

- EC50 (Rattus norvegicus [1]): > 300 µM
Compound: CCCNC1=NS(=O)(=O)c2ccccc2N1
- Residual insulin release (Rattus norvegicus [15]): 54.2%
- Residual insulin release (Rattus norvegicus [16]): 93.8%

- EC50 (Rattus norvegicus [1]): > 300 µM
Compound: CCNC1=NS(=O)(=O)c2ccccc2N1
- Residual insulin release (Rattus norvegicus [17]): 25.8%
- Residual insulin release (Rattus norvegicus [18]): 77.4%

- EC50 (Rattus norvegicus [19]; Rattus norvegicus, Aorta): > 200 µM
Compound: COC(=O)c1ccc2c(c1)S(=O)(=O)NC(NC(C)C)=N2
- Residual insulin release (Rattus norvegicus [20]): 95.7%
- Residual insulin release (Rattus norvegicus [21]): 94.3%

- IC50 (Rattus norvegicus [22]): 154 µM
- EC50 (Rattus norvegicus [19]): 154 µM
Compound: CC(C)C(C)NC1=NS(=O)(=O)c2cnccc2N1 (centres undefined)
- Ratio (Rattus norvegicus [5]): 35
- Residual insulin release (Rattus norvegicus [23]): 13.7%
- Residual insulin release (Rattus norvegicus [24]): 8.6%
- Residual insulin release (Rattus norvegicus [25]): 70.5%

- pKa [4]: 8.96
- EC50 (Rattus norvegicus [26]): 13.1 µM
- IC50 (Rattus norvegicus [7]): 1.7 µM
Compound: CC(C)NC1=NS(=O)(=O)c2cc(C(F)(F)F)ccc2N1
- Ratio (Rattus norvegicus [5]): 7.7
- Residual insulin release (Rattus norvegicus [27]): 7.4%
- Residual insulin release (Rattus norvegicus [13]): 7.1%
- Residual insulin release (Rattus norvegicus [28]): 71.5%

- EC50 (Rattus norvegicus [1]): 8.9 µM
Compound: CCC(C)NC1=NS(=O)(=O)c2cc(C(F)(F)F)ccc2N1 (centres undefined)
- Residual insulin release (Rattus norvegicus [20]): 76.1%
- Residual insulin release (Rattus norvegicus [29]): 28.6%

- pKa [4]: 8.56
- EC50 (Rattus norvegicus [1]): 42.7 µM
Compound: CC(C)NC1=NS(=O)(=O)c2cc(C#N)ccc2N1
- Residual insulin release (Rattus norvegicus [2]): 82.2%
- Residual insulin release (Rattus norvegicus [3]): 23.5%

- EC50 (Rattus norvegicus [30]): 15.7 µM
Compound: CCCNC1=NS(=O)(=O)c2cc([N+](=O)[O-])ccc2N1
- Residual insulin release (Rattus norvegicus [31]): 88.9%

- EC50 (Rattus norvegicus [1]): 2.9 µM
Compound: CCCNC1=NS(=O)(=O)c2cc(C(F)(F)F)ccc2N1
- Residual insulin release (Rattus norvegicus [20]): 77.9%
- Residual insulin release (Rattus norvegicus [32]): 52%

- EC50 (Rattus norvegicus [1]): 17.5 µM
- IC50 (Rattus norvegicus [7]): 4 µM
Compound: CCC(C)NC1=NS(=O)(=O)c2cc(OC)ccc2N1 (centres undefined)
- Ratio (Rattus norvegicus [5]): 4.4
- Residual insulin release (Rattus norvegicus [33]): 8.5%
- Residual insulin release (Rattus norvegicus [2]): 23.4%
- Residual insulin release (Rattus norvegicus [14]): 92.4%

Compound: O=S1(=O)N=C(NC2CCC2)Nc2ccccc21
- ED50 (Rattus norvegicus [34]): Insoluble
- Residual insulin release (Rattus norvegicus [12]): 29.8%
- Residual insulin release (Rattus norvegicus [16]): 79.9%

- EC50 (Rattus norvegicus [1]): 233 µM
Compound: CCOc1ccc2c(c1)S(=O)(=O)NC(NC(C)C)=N2
- Residual insulin release (Rattus norvegicus [12]): 65.9%

- EC50 (Rattus norvegicus [1]): 58.4 µM
- IC50 (Rattus norvegicus [7]): 5.6 µM
Compound: Cc1ccc2c(c1)S(=O)(=O)NC(NC1CCC1)=N2
- Ratio (Rattus norvegicus [5]): 10
- Residual insulin release (Rattus norvegicus [8]): 19.7%
- Residual insulin release (Rattus norvegicus [35]): 3.7%
- Residual insulin release (Rattus norvegicus [18]): 99.5%

- EC50 (Rattus norvegicus [1]): 127 µM
Compound: CC(C)NC1=NS(=O)(=O)c2cc(S(C)(=O)=O)ccc2N1
- Residual insulin release (Rattus norvegicus [2]): 90.5%

- EC50 (Rattus norvegicus [26]): 36.3 µM
- IC50 (Rattus norvegicus [7]): 0.7 µM
Compound: CC(C)NC1=NS(=O)(=O)c2cc(Cl)ccc2N1
- Ratio (Rattus norvegicus [5]): 52
- Residual insulin release (Rattus norvegicus [36]): 4.9%
- Residual insulin release (Rattus norvegicus [37]): 5.7%
- Residual insulin release (Rattus norvegicus [38]): 36.2%

- EC50 (Rattus norvegicus [26]): 210 µM
- IC50 (Rattus norvegicus [7]): 2.5 µM
Compound: CCNC1=NS(=O)(=O)c2cc(C)ccc2N1
- Ratio (Rattus norvegicus [5]): 84
- Residual insulin release (Rattus norvegicus [17]): 8.6%
- Residual insulin release (Rattus norvegicus [18]): 83.8%

- pKa [4]: 9.98
- EC50 (Rattus norvegicus [1]): > 300 µM
- IC50 (Rattus norvegicus [7]): 3.8 µM
Compound: CC(C)NC1=NS(=O)(=O)c2ccccc2N1
- Ratio (Rattus norvegicus [5]): >79
- Residual insulin release (Rattus norvegicus [39]): 34.9%
- Residual insulin release (Rattus norvegicus [14]): 73.7%
